The record followed here is ChEMBL document CHEMBL3352185, “Design, synthesis, and antibacterial properties of dual-ligand inhibitors of acetyl-CoA carboxylase” (2014).

Assay [1] concerns Pseudomonas aeruginosa. Nature of the assay: Antibacterial activity against wild type Pseudomonas aeruginosa PAO1 after 18 to 24 hrs by two-fold broth microdilution method. The assay is classed as functional. Put shortly:
(§1)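 CLSI broth microdilution in cation-adjusted Mueller Hinton (MHII) broth. Strains streaked on agar and grown overnight at 35 °C. […] Value is the MIC.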

For assay [2], the system named is Escherichia coli. Nature of the assay: Antibacterial activity against Escherichia coli D21 tolC deletion mutant after 18 to 24 hrs by two-fold broth microdilution method. Format: functional. Put shortly:
as §1

The test system of assay [3] is Escherichia coli. The assay is described as follows: Antibacterial activity against wild type Escherichia coli D21 after 18 to 24 hrs by two-fold broth microdilution method. Format: functional. Put shortly: as §1
For orientation: Dilution methods test growth across graded concentrations, often in twofold steps.

Assay [4] concerns Escherichia coli. Nature of the assay: Antibacterial activity against Escherichia coli D21 IpxC101 deletion mutant after 18 to 24 hrs by two-fold broth microdilution method. Format: functional. Put shortly:
as §1

Assay [5] deals with Enterococcus faecalis. The assay is described as follows: Antibacterial activity against wild type Enterococcus faecalis ATCC 29212 after 18 to 24 hrs by two-fold broth microdilution method. Format: functional. The essentials: (§2)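 MICs were determined by CLSI broth microdilution in cation-adjusted Mueller Hinton (MHII) broth. Organisms were first streaked on agar and grown overnight at 35 °C. Compounds were dissolved in 100% DMSO and tested as 2-fold serial dilutions. A standardized inoculum was incubated with compound for 18−24 h at 35 °C. The norA strain is an otherwise isogenic S. aureus carrying a gain-of-function NorA mutation.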

The subject of assay [6] is Escherichia coli. Nature of the assay: Antibacterial activity against Escherichia coli D21 IpxC101/tolC deletion mutant after 18 to 24 hrs by two-fold broth microdilution method. The assay is classed as functional. Put shortly:
as §1

Assay [7] concerns Staphylococcus epidermidis. Nature of the assay: Antibacterial activity against wild type Staphylococcus epidermidis ATCC 35984 after 18 to 24 hrs by two-fold broth microdilution method. The assay is classed as functional. The essentials:
as §2

The test system of assay [8] is Escherichia coli. Nature of the assay: Antibacterial activity against Escherichia coli D21 tolC deletion mutant assessed as mutant prevention concentration after 18 to 24 hrs by two-fold broth microdilution method. The assay is classed as functional. Put shortly:
(§3)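 Single-step selection on MHII agar: compound added to molten agar cooled to 55 °C, at 2-fold increasing concentrations. Overnight MHII broth culture of E. coli tolC concentrated by centrifugation; 4 × 10^9 CFU plated per plate, CFU counted by serial dilution. Plates monitored for resistant colonies. MPC is the lowest consecutive concentration fully suppressing resistant mutants. Ratio is MPC to broth microdilution MIC.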

Assay [9] concerns Staphylococcus aureus. Nature of the assay: microbe, parasite or virus in culture. The following applies: ATCC 29213.
For assay [10], the system named is Escherichia coli. Nature of the assay: Competitive inhibition of Escherichia coli biotin carboxylase.
Assay [11] relates to Escherichia coli. The assay is described as follows: Non competitive inhibition of Escherichia coli acetyl-CoA carboxylase using acetyl-CoA as substrate in presence of ATP.
In assay [12] the test system is Escherichia coli. The assay is described as follows: Antibacterial activity against moiramide-resistant Escherichia coli D21 tolC deletion mutant after 18 to 24 hrs by two-fold broth microdilution method. The assay is classed as functional. Put shortly:
as §1

Assay [13] relates to Staphylococcus aureus. Nature of the assay: microbe, parasite or virus in culture. To be noted: ATCC 29213. This is another data set of the same source.
In assay [14] the test system is Escherichia coli. Nature of the assay: Ratio of MPC for Escherichia coli D21 tolC deletion mutant to MIC for Escherichia coli D21 tolC deletion mutant. Format: functional. Put shortly:
as §3

For assay [15], the system named is Escherichia coli. Nature of the assay: Antibacterial activity against Escherichia coli JM109 at 1 to 100 uM after 4 hrs by UV-Vis spectrophotometry. The assay is classed as functional, organism-based. Put shortly: (§4)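 E. coli JM109 was grown overnight in LB at 37 °C, then diluted into fresh LB tubes. Tubes received compound from a DMSO stock at final 1, 10, 50 or 100 μM, with or without polymyxin B nonapeptide at final 0.5, 1, 5 or 10 μg/mL. Tubes were incubated 4 h at 37 °C and growth was read as absorbance at 600 nm.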

The test system of assay [16] is Escherichia coli. The assay is described as follows: Antibacterial activity against Escherichia coli JM109 at 1 to 100 uM after 4 hrs by UV-Vis spectrophotometry in presence of PBMN. Format: functional, organism-based. Put shortly: as §4
For assay [17], the system named is Escherichia coli. Nature of the assay: Competitive inhibition of Escherichia coli acetyl-CoA carboxylase using acetyl-CoA as substrate in presence of ATP. The essentials: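 ACC holoenzyme activity was measured with a pyruvate kinase/lactate dehydrogenase coupled assay. Mix: 0.5 mM phosphoenolpyruvate, 0.2 mM NADH, 20 mM MgCl2, 15 mM bicarbonate, 100 mM HEPES pH 8.0. ATP was fixed at 5 μM, acetyl-CoA was varied from 50 to 1000 μM, and inhibitor was used at fixed increasing concentrations. Initial velocities were fitted to a competitive equation to give Kis.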

Assay [18] has as its system Pseudomonas aeruginosa. Nature of the assay: Antibacterial activity against Pseudomonas aeruginosa PAO1 mexAB/mexCD/mexXY/mexHI/opmH deletion mutant after 18 to 24 hrs by two-fold broth microdilution method.
Assay [19] has as its system Staphylococcus aureus. The assay is described as follows: Selectivity ratio of MIC for moiramide-resistant Staphylococcus aureus ATCC 29213 to MIC for Staphylococcus aureus ATCC 29213. Format: functional.
Assay [20] relates to Escherichia coli. The assay is described as follows: Inhibition of Escherichia coli acetyl-CoA carboxylase. Put shortly: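 Purified ACC complex was assayed by PK/LDH-coupled NADH oxidation in 100 mM HEPES pH 8.0, with 20 mM MgCl2 and 15 mM bicarbonate. One series varied ATP (0.8–56 μM) at 0.2 mM acetyl-CoA; the other varied acetyl-CoA (50–1000 μM) at 5 μM ATP. Each series was run at fixed increasing inhibitor levels. Kis and Kii came from fits to competitive or noncompetitive rate equations.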

The subject of assay [21] is Escherichia coli. The assay is described as follows: Selectivity ratio of MIC for moiramide-resistant Escherichia coli D21 tolC deletion mutant to MIC for Escherichia coli D21 tolC deletion mutant. The assay is classed as functional.
Assay [22] concerns Staphylococcus aureus. Nature of the assay: Antibacterial activity against moiramide-resistant Staphylococcus aureus ATCC 29213 after 18 to 24 hrs by two-fold broth microdilution method. The assay is classed as functional. Put shortly:
as §1

≈ marks a conversion by molar mass, not a printed value. Calls of active or inactive are those of the source. The rule behind the calls is not given here.

Turning to GENTAMICIN, the MIC in assay [1] is 2 µg/mL; in [2], 0.24 µg/mL; in assay [3], 0.1 µg/mL; in assay [4], 0.12 µg/mL; in assay [5], 8 µg/mL; in assay [6], below 0.03 µg/mL. The molecule also displayed an MIC in [7] of 8 µg/mL.
For `Nc1ncc(C(=O)N(Cc2ccccc2)Cc2ccccc2)o1`, the MIC was above 64 µg/mL in [1]; 16 µg/mL (≈ 52.1 µM) in [2] (Escherichia coli, D21); above 64 µg/mL in assay [9]; above 64 µg/mL in [3]; 8 µg/mL (≈ 26 µM) in assay [12]; above 64 µg/mL in [5]. Further, the MIC is above 64 µg/mL in assay [13], 16 µg/mL (≈ 52.1 µM) in assay [6] and above 64 µg/mL in assay [7]. Moreover, the Activity in assay [8] is recorded as above 128 mg/L. The values for the Kis in [10] and in [11] were 0.8 µM and 400 nM, respectively. In addition, in assay [11], the Kii was 900 nM. Besides, in [14], the Ratio is reported as above 8.
Consider `CC(C)[C@H](NC(=O)C[C@H](NC(=O)CCCCCCCCCCCCCCCOc1ccc(CN(Cc2ccccc2)C(=O)c2cnc(N)o2)cc1)c1ccccc1)C(=O)[C@@H]1C(=O)NC(=O)[C@H]1C`, for which the MIC in assay [1], in assay [9], in assay [3], in assay [5], in [13] and in assay [7] was above 64 µg/mL each time. The Kii in [11] was found to be 33.7 nM. The Kis came to 28.7 nM in assay [11] and 5.2 nM in assay [17]. Also, in assay [15], the result was inactive. In addition, the result in assay [16] was Active.
Consider `CO[C@H]1/C=C/O[C@@]2(C)Oc3c(C)c(O)c4c(O)c(c(/C=N/N5CCN(C)CC5)c(O)c4c3C2=O)NC(=O)/C(C)=C\C=C\[C@H](C)[C@H](O)[C@@H](C)[C@@H](O)[C@@H](C)[C@H](OC(C)=O)[C@@H]1C` [RIFAMPIN], for which the MIC is 31 µg/mL (≈ 37.7 µM) in [1]; 8 µg/mL (≈ 9.72 µM) in [2] (Escherichia coli, D21); at most 0.03 µg/mL in [9]; 31 µg/mL (≈ 37.7 µM) in assay [3]; 0.06 µg/mL (≈ 0.0729 µM) in assay [4]; 0.5 µg/mL (≈ 0.608 µM) in assay [5]. Besides, the MIC in assay [13] is at most 0.03 µg/mL; in assay [18], 31 µg/mL (≈ 37.7 µM); in [6] it was 0.5 µg/mL (≈ 0.608 µM); in assay [7] it was at most 0.03 µg/mL. Besides, the Activity in assay [8] and in [2] was above 64 mg/L each time. Further, the Ratio in [14] is listed as above 8.
As for `C/C=C/C=C/C(=O)N[C@@H](CC(=O)N[C@H](C(=O)[C@@H]1C(=O)NC(=O)[C@H]1C)C(C)C)c1ccccc1`, the results for the Ratio in assay [19], in assay [21] and in [14] were 8, 8 and 32, respectively. Moreover, the MIC is above 64 µg/mL in assay [1]; 0.5 µg/mL (≈ 1.1 µM) in assay [2] (Escherichia coli, D21); 4 µg/mL (≈ 8.82 µM) in [9]; above 64 µg/mL in [3]; 4 µg/mL (≈ 8.82 µM) in assay [4]; 4 µg/mL (≈ 8.82 µM) in [12]. For the same molecule, the MIC is 8 µg/mL (≈ 17.6 µM) in [5]; 1 µg/mL (≈ 2.2 µM) in assay [13]; 8 µg/mL (≈ 17.6 µM) in [22]; 8 µg/mL (≈ 17.6 µM) in assay [18]; 0.5 µg/mL (≈ 1.1 µM) in assay [6]; 0.24 µg/mL (≈ 0.529 µM) in [7]. Moreover, in [8], the Activity was 16 mg/L. The molecule further gave an INH in assay [20] of 5 nM. Also, the Kis in [17] was 7.9 nM.
Consider `CC(C)[C@H](NC(=O)C[C@H](NC(=O)CCCCCCCOc1ccc(CN(Cc2ccccc2)C(=O)c2cnc(N)o2)cc1)c1ccccc1)C(=O)[C@@H]1C(=O)NC(=O)[C@H]1C`, for which the MIC in assay [1] is above 64 µg/mL; in assay [2] (Escherichia coli, D21), 8 µg/mL (≈ 9.91 µM); in [9] it was 4 µg/mL (≈ 4.96 µM); in assay [3], above 64 µg/mL; in assay [12] it was 16 µg/mL (≈ 19.8 µM); in [5], 4 µg/mL (≈ 4.96 µM). The MIC in assay [13] was 4 µg/mL (≈ 4.96 µM); in assay [22], above 64 µg/mL; in [6], 4 µg/mL (≈ 4.96 µM); in assay [7], 1 µg/mL (≈ 1.24 µM). In addition, the Activity in assay [8] is on record as 64 mg/L. Moreover, in [11], the Kii was found to be 9.6 nM. Besides, the Kis in assay [11] was 16.9 nM; in assay [17], 5.5 nM. Further, in assay [14], the Ratio was determined as 8.
Take `O=C(N[C@H](CO)[C@H](O)c1ccc([N+](=O)[O-])cc1)C(Cl)Cl` [CHLORAMPHENICOL]: the MIC was above 64 µg/mL in assay [1]; 1 µg/mL (≈ 3.09 µM) in assay [2] (Escherichia coli, D21); 8 µg/mL (≈ 24.8 µM) in assay [9]; 8 µg/mL (≈ 24.8 µM) in assay [3]; 4 µg/mL (≈ 12.4 µM) in [4]; 8 µg/mL (≈ 24.8 µM) in assay [5]. The MIC was 8 µg/mL (≈ 24.8 µM) in assay [13], 2 µg/mL (≈ 6.19 µM) in assay [18], 1 µg/mL (≈ 3.09 µM) in assay [6] and 8 µg/mL (≈ 24.8 µM) in [7].
In the case of `NC[C@H]1O[C@H](O[C@H]2[C@H](O)[C@@H](O[C@H]3O[C@H](CO)[C@@H](O)[C@H](N)[C@H]3O)[C@H](N)C[C@@H]2N)[C@H](O)[C@@H](O)[C@@H]1O` [KANAMYCIN], the MIC was 128 µg/mL (≈ 264 µM) in assay [1]; 2 µg/mL (≈ 4.13 µM) in assay [2] (Escherichia coli, D21); 4 µg/mL (≈ 8.26 µM) in assay [9]; 2 µg/mL (≈ 4.13 µM) in [3]; 1 µg/mL (≈ 2.06 µM) in [4]; 0.5 µg/mL (≈ 1.03 µM) in assay [12]. Also, the MIC in [5] was 31 µg/mL (≈ 64 µM); in assay [13], 4 µg/mL (≈ 8.26 µM); in [22], 2 µg/mL (≈ 4.13 µM); in [18], 64 µg/mL (≈ 132 µM); in assay [6], 0.5 µg/mL (≈ 1.03 µM); in assay [7], above 128 µg/mL.
